biological target: Protease (Human immunodeficiency virus 1, UniProt Q9YQ12); assay: Inhibition of HIV1 protease by FRET-based assay
Outline: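 HIV-1 protease activity was read out by a FRET-based protease assay, following a previously described method. Triazolamer solutions were made up in 10% DMSO in aqueous buffer for the assay.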

Sequence of Protease (Q9YQ12 whole entry): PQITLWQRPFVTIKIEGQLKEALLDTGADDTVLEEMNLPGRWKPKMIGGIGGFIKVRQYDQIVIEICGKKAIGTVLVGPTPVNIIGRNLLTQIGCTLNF

SMILES | IC50 [µM] | Ki [µM]
CNC(=O)[C@H](Cc1ccccc1)n1cc([C@H](Cc2ccccc2)n2cc([C@H](Cc3ccccc3)n3cc([C@H](Cc4ccccc4)n4cc([C@@H](N)Cc5ccccc5)nn4)nn3)nn2)nn1 | 72 | –
CC(C)[C@@H](c1cn([C@@H](Cc2ccccc2)c2cn([C@@H](Cc3ccccc3)c3cn([C@H](c4cn([C@H](C)c5ccccc5)nn4)C(C)C)nn3)nn2)nn1)n1cc(CCc2ccccc2)nn1 | 101 | –
C[C@H](c1ccccc1)n1cc([C@H](Cc2ccccc2)n2cc([C@H](Cc3ccccc3)n3cc([C@H](Cc4ccccc4)n4cc([C@@H](N)Cc5ccccc5)nn4)nn3)nn2)nn1 | 29 | 25
CNC(=O)[C@H](C(C)C)n1cc([C@H](Cc2ccccc2)n2cc([C@H](Cc3ccccc3)n3cc([C@H](C)N)nn3)nn2)nn1 | > 500 | 500
C[C@H](c1ccccc1)n1cc([C@H](Cc2ccccc2)n2cc([C@H](Cc3ccccc3)n3cc([C@@H](N)Cc4ccccc4)nn3)nn2)nn1 | 78 | –
NCCNC(=O)[C@H](Cc1ccccc1)n1cc([C@H](Cc2ccccc2)n2cc([C@H](Cc3ccccc3)n3cc([C@H](Cc4ccccc4)n4cc([C@@H](N)Cc5ccccc5)nn4)nn3)nn2)nn1 | 25 | 25
CC(C)[C@H](N)c1cn([C@@H](Cc2ccccc2)c2cn([C@@H](Cc3ccccc3)c3cn([C@H](C)c4ccccc4)nn3)nn2)nn1 | 129 | –
CC(C)[C@H](N)c1cn([C@H](c2cn([C@@H](Cc3ccccc3)c3cn([C@H](c4cn([C@H](C)c5ccccc5)nn4)C(C)C)nn3)nn2)C(C)C)nn1 | 131 | –
CC(C)[C@H](N)c1cn([C@@H](Cc2ccccc2)c2cn([C@@H](Cc3ccccc3)c3cn([C@H](c4cn([C@H](C)c5ccccc5)nn4)C(C)C)nn3)nn2)nn1 | 60 | –
CNC(=O)[C@H](C(C)C)n1cc([C@H](Cc2ccccc2)n2cc([C@H](Cc3ccccc3)n3cc([C@@H](N)C(C)C)nn3)nn2)nn1 | > 500 | 500

— ChEMBL document CHEMBL1154588, “Evaluation of triazolamers as active site inhibitors of HIV-1 protease” (Bioorg Med Chem Lett, 2009)
